Measurements from ChEMBL document CHEMBL3351625, “Ethyl 2-(benzylidene)-7-methyl-3-oxo-2,3-dihydro-5H-thiazolo[3,2-a]pyrimidine-6-carboxylate analogues as a new scaffold for protein kinase casein kinase 2 inhibitor” (Bioorg Med Chem, 2014).

Legend:
[1] = target: Tyrosine-protein kinase SYK (Homo sapiens) (UniProt P43405); test: Inhibition of human Syk assessed as residual activity at 10 uM by KinaseProfiler assay
Procedure, shortened: (§1)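 Radioactive phosphorylation assays were run by an outsourced profiling service. Each of 31 human kinases was tested with inhibitor at 10 µM. Residual activity is expressed as a percentage of the mean activity in positive-control wells, which contained all reaction components except inhibitor plus DMSO as solvent control.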

Homo sapiens = organism: Homo sapiens; test: Inhibition of human CK1 assessed as residual activity at 10 uM by KinaseProfiler assay; procedure, shortened: as §1
[2] = target: Glycogen synthase kinase-3 beta (Homo sapiens) (UniProt P49841); test: Inhibition of human GSK3beta assessed as residual activity at 10 uM by KinaseProfiler assay; procedure, shortened: as §1
Glycogen synthase kinase-3 beta (Homo sapiens), sequence (P49841 whole entry, looked up): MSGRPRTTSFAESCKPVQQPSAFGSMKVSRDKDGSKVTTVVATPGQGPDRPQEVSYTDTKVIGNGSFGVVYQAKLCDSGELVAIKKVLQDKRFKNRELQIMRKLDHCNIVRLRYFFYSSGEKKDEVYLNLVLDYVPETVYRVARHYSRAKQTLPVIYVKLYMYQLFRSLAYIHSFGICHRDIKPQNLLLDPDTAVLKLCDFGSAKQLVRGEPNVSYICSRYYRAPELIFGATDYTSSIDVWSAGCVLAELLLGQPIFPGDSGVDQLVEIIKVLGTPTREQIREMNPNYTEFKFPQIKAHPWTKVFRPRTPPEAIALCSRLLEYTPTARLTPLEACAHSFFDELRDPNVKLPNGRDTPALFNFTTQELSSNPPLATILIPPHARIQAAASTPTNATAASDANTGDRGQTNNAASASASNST

[3] = target: T1, Serine/threonine-protein kinase Sgk1 (Homo sapiens) (UniProt O00141); test: Inhibition of human SGK assessed as residual activity at 10 uM by KinaseProfiler assay; procedure, shortened: as §1
T1 sequence (whole entry): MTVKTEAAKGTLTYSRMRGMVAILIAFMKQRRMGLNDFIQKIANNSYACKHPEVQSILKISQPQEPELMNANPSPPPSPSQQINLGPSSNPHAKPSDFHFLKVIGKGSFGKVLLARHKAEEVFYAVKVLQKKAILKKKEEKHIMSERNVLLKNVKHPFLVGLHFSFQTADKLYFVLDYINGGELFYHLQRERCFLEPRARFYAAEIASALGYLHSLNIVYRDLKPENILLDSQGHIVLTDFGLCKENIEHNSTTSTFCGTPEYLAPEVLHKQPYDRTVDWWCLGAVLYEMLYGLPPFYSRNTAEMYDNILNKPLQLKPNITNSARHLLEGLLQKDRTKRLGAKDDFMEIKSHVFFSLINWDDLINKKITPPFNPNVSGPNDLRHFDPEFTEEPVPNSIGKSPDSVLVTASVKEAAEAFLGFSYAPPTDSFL

[4] = target: Tyrosine-protein kinase Fgr (Homo sapiens) (UniProt P09769); test: Inhibition of human Fgr assessed as residual activity at 10 uM by KinaseProfiler assay; procedure, shortened: as §1
Tyrosine-protein kinase Fgr (Homo sapiens), sequence (P09769 2-529 limits assumed): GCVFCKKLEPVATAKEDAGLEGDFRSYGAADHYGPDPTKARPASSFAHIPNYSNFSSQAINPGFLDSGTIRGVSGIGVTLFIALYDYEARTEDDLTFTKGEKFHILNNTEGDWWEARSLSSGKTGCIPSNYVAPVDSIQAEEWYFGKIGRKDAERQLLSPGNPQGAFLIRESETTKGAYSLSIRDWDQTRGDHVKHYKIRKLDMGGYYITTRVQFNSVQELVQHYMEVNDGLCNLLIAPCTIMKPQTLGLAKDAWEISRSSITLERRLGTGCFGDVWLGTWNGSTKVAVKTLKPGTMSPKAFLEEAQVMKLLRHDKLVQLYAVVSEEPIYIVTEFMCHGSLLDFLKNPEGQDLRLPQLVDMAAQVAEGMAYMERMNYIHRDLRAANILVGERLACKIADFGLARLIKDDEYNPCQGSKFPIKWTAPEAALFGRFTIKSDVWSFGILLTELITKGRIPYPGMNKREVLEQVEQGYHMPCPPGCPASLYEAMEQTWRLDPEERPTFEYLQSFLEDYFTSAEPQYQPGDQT

[5] = target: Tyrosine-protein kinase Lck (Homo sapiens) (UniProt P06239); test: Inhibition of human Lck assessed as residual activity at 10 uM by KinaseProfiler assay; procedure, shortened: as §1
Tyrosine-protein kinase Lck (Homo sapiens), sequence (P06239 2-509 limits assumed): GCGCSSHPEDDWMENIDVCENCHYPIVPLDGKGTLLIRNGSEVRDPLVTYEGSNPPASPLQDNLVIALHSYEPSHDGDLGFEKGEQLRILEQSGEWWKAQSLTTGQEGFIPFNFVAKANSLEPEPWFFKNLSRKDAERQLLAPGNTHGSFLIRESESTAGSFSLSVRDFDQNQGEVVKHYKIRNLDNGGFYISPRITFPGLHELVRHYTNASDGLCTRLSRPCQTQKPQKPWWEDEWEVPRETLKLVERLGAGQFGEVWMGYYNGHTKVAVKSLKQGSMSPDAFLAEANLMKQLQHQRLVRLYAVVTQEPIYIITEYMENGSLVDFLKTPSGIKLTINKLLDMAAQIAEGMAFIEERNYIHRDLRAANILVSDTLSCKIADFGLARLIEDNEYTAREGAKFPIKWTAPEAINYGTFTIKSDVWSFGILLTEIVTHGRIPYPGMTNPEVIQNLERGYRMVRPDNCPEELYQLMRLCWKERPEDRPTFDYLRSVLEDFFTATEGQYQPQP

[6] = target: T2, Serine/threonine-protein kinase Chk1 (Homo sapiens) (UniProt O14757); test: Inhibition of human CHK1 assessed as residual activity at 10 uM by KinaseProfiler assay; procedure, shortened: as §1
T2 sequence (whole entry): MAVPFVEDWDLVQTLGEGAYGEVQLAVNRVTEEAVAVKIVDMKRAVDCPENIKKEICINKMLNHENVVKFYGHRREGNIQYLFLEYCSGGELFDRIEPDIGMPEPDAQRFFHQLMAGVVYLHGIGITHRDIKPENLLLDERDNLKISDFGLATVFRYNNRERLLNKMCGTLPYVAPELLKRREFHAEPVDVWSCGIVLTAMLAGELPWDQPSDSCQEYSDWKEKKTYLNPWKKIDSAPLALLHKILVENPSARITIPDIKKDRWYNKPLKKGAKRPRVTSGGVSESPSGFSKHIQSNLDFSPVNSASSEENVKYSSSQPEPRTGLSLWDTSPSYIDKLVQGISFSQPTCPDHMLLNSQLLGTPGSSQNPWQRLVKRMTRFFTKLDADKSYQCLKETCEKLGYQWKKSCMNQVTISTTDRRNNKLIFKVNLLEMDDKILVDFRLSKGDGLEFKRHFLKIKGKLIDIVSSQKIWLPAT

[7] = target: Mitogen-activated protein kinase 14 (Homo sapiens) (UniProt Q16539); test: Inhibition of human SAPK2a assessed as residual activity at 10 uM by KinaseProfiler assay; procedure, shortened: as §1
Mitogen-activated protein kinase 14 (Homo sapiens), sequence (Q16539 whole entry): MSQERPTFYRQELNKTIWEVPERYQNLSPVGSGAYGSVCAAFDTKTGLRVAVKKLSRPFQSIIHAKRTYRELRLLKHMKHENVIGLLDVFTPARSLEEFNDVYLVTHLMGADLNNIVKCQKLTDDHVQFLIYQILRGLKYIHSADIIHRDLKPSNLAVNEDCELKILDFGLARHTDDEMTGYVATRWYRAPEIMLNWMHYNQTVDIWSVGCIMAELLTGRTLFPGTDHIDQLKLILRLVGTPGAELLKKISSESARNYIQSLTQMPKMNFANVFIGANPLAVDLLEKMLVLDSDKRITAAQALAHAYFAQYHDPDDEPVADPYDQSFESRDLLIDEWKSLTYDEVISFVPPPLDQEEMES

[8] = target: Ribosomal protein S6 kinase alpha-5 (Homo sapiens) (UniProt O75582); test: Inhibition of human MSK1 assessed as residual activity at 10 uM by KinaseProfiler assay; procedure, shortened: as §1
Ribosomal protein S6 kinase alpha-5 (Homo sapiens), sequence (O75582 whole entry, looked up): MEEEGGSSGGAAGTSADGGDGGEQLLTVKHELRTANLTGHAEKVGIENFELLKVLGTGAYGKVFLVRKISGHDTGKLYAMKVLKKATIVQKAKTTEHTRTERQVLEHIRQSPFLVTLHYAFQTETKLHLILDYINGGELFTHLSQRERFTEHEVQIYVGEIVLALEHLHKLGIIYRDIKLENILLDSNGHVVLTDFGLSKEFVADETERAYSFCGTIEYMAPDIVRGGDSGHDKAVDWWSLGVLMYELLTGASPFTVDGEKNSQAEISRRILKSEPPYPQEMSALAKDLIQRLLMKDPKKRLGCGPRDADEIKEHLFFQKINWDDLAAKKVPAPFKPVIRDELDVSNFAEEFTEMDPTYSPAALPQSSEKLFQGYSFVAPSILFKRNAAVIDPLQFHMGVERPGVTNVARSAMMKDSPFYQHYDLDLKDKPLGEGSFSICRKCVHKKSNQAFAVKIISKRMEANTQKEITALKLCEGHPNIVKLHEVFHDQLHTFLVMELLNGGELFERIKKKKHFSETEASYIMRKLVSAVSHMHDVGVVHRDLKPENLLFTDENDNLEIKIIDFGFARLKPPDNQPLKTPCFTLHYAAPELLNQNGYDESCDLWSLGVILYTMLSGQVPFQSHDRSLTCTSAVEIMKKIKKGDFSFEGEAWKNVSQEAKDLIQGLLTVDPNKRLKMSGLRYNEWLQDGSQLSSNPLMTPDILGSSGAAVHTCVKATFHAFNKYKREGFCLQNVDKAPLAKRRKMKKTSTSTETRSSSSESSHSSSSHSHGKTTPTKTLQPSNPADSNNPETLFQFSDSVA

[9] = target: T3, Mitogen-activated protein kinase kinase kinase kinase 2 (Homo sapiens) (UniProt Q12851); test: Inhibition of human GCK assessed as residual activity at 10 uM by KinaseProfiler assay; procedure, shortened: as §1
T3 sequence (whole entry): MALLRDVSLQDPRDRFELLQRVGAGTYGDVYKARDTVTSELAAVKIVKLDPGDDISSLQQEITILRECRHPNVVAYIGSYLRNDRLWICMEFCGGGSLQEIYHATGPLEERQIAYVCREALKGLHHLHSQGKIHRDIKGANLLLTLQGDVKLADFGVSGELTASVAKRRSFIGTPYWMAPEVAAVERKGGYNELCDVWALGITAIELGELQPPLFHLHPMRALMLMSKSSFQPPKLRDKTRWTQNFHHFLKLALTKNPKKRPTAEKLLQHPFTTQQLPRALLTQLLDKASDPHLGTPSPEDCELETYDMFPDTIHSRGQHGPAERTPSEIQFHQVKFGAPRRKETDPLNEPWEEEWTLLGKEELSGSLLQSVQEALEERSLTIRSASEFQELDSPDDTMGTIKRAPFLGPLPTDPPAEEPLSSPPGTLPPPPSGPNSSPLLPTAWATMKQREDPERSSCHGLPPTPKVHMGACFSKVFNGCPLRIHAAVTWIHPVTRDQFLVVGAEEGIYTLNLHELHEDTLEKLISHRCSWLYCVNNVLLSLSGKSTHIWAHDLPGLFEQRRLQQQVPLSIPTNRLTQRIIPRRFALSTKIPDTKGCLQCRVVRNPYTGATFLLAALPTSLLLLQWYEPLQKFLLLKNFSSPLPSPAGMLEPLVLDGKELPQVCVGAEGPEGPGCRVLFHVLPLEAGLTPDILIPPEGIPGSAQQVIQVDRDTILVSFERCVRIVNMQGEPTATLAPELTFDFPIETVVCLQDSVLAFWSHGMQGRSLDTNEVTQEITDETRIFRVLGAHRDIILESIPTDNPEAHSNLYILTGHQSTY

[10] = target: Tyrosine-protein kinase CSK (Homo sapiens) (UniProt P41240); test: Inhibition of human CSK assessed as residual activity at 10 uM by KinaseProfiler assay; procedure, shortened: as §1
Tyrosine-protein kinase CSK (Homo sapiens), sequence (P41240 2-450 limits assumed): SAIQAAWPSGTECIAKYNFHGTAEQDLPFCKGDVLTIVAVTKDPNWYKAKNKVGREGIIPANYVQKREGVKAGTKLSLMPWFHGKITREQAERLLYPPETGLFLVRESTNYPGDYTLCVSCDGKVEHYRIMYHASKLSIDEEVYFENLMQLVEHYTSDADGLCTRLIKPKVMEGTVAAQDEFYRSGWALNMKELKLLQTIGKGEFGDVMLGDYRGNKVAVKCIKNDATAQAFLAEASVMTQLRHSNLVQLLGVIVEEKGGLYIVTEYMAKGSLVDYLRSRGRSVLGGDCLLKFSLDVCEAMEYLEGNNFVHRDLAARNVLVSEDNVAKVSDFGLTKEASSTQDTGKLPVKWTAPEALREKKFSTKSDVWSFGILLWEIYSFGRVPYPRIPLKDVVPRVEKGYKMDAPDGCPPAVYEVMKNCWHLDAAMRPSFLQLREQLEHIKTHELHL

[11] = target: RAC-alpha serine/threonine-protein kinase (Homo sapiens) (UniProt P31749); test: Inhibition of human PKBalpha assessed as residual activity at 10 uM by KinaseProfiler assay; procedure, shortened: as §1
RAC-alpha serine/threonine-protein kinase (Homo sapiens), sequence (P31749 whole entry): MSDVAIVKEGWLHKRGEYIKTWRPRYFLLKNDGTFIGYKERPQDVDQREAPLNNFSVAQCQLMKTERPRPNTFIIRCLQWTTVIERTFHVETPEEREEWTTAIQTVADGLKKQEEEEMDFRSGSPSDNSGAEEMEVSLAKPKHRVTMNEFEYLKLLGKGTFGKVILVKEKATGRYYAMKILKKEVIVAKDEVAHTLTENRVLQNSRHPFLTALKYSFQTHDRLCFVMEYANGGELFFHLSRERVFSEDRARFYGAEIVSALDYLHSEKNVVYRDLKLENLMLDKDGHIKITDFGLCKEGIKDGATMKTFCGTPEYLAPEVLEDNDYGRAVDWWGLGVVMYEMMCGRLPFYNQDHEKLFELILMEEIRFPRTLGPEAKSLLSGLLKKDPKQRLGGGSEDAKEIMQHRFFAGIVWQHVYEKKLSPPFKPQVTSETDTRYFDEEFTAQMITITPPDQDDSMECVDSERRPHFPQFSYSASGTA

[12] = target: MAP kinase-activated protein kinase 2 (Homo sapiens) (UniProt P49137); test: Inhibition of human MAPKAP-K2 assessed as residual activity at 10 uM by KinaseProfiler assay; procedure, shortened: as §1
MAP kinase-activated protein kinase 2 (Homo sapiens), sequence (P49137 whole entry, looked up): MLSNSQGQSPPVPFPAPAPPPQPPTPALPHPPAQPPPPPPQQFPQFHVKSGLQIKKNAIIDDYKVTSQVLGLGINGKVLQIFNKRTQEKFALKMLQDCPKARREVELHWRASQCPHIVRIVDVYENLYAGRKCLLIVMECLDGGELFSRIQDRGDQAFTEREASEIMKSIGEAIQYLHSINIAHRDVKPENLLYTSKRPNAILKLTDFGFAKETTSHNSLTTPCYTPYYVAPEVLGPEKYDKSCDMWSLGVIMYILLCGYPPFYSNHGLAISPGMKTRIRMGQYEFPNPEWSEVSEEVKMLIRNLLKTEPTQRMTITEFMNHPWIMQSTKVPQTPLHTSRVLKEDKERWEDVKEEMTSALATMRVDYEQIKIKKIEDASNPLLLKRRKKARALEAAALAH

| SMILES | Activity [1] | Activity (Homo sapiens) | Activity [2] | Activity [3] | Activity [4] | Activity [5] | Activity [6] | Activity [7] | Activity [8] | Activity [9] | Activity [10] | Activity [11] | Activity [12] |
| --- | --- | --- | --- | --- | --- | --- | --- | --- | --- | --- | --- | --- | --- |
| Brc1c(Br)c(Br)c2[nH]nnc2c1Br | 87% | 51% | 42% | 65% | 102% | 78% | 149% | 99% | 66% | 92% | 116% | 61% | 78% |
| CCOC(=O)C1=C(C)N=c2s/c(=C\c3cc(O)c(O)c(O)c3)c(=O)n2C1c1ccc(Cl)cc1 (centres undefined) | 28% | 77% | 51% | 61% | 75% | 61% | 127% | 59% | 124% | 87% | 54% | 50% | 86% |
| CCOC(=O)C1=C(C)N=c2s/c(=C\c3ccc(O)c(O)c3)c(=O)n2C1c1ccc(Cl)cc1 (centres undefined) | 77% | 50% | 52% | 85% | 98% | 57% | 117% | 72% | 127% | 87% | 82% | 90% | 98% |
